Screens (PubChem BioAssay)
Sampled rows, rich in hits. Any-hit rate of the full collection: about 3.7%.
KCNK9 block: KCNK9 potassium channel inhibitors, primary screen, HEK293 cells, thallium flux; B-score at 10 µM; Potassium channel subfamily K member 9 (Homo sapiens), Q9NPC2; 310,000 compounds, 1.2% hits; FluxOR thallium flux fluorescence; hits give low values; AID 488922, 2010;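 active means ratio B-score over 3 SD below the library mean, with starting fluorescence within 5 SD of its mean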;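 further: negative B-score means less thallium flux so channel inhibition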
KCNK3 block: human KCNK3 channel inhibitors, primary screen, CHO cells, FluxOR thallium flux, B-score; Potassium channel subfamily K member 3 (Homo sapiens), O14649; FluxOR fluorescence; hits give low values; 340,000 compounds, 0.84% hits; B-score at 10 µM;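 active means B-score under library mean minus 4 SD, starting fluorescence ratio at most library mean plus 5 SD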;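 further: more negative B-score means stronger inhibition of thallium flux through KCNK3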
Target sequence (O14649 whole entry, looked up): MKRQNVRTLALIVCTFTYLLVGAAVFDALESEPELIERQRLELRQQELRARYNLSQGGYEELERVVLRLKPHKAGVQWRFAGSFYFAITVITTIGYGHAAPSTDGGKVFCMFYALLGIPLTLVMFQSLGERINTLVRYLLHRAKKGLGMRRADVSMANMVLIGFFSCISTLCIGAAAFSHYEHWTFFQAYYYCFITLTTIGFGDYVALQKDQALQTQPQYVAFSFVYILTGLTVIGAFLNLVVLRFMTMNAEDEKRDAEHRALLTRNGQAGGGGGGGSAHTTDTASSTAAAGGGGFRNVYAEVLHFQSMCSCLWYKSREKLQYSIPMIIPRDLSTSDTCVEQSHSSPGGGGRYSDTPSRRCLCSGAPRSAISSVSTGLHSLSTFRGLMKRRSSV
Kir21 block: inhibitors of mouse Kir2.1 inward-rectifier potassium channel; Inward rectifier potassium channel 2 (Mus musculus), P35561; HEK293-Kir2.1, FluxOR thallium flux fluorescence; hits give low values; B-score at 10 µM; 310,000 compounds, 0.85% hits; AID 1672, 2009;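 active means fluorescence ratio B-score at or below minus 3 SD of library scores, with starting-brightness B-score within 2 SD, cut at about -4.2 in these data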;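 further: channel flux triggered by added potassium and thallium sulfate stimulus; B-score of peak minus minimum fluorescence over baseline after thallium stimulus; more negative B-score means stronger Kir2.1 block with less thallium influx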
KCNQ1 block: inhibitors of human KCNQ1 channel, primary screen, cell-based, thallium flux, high-throughput | CHO-K1 KCNQ1, FluxOR thallium flux fluorescence; hits give high values | 310,000 compounds, 1.3% hits | AID 2642, 2010 | B-score at 10 µM | Potassium voltage-gated channel subfamily KQT member 1 (Homo sapiens), P51787;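 active means compounds whose thallium flux B-score, printed positive for inhibition, exceeds three library SD while starting fluorescence stays within three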;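 further: channel opened by potassium depolarization with thallium stimulus after 20 min compound exposure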
hERG protect: hERG rescue from dofetilide block, primary screen, cell-based, CHO-hERG, FluxOR thallium flux, dofetilide IC70. dofetilide IC70 present. activation (rescue from dofetilide block), less the hit threshold, % at 10 µM. 310,000 compounds, 0.51% hits. AID 1511, 2009;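 active means activation above the mean of controls blocked by dofetilide plus 5 SD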;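 further: thallium influx through hERG after potassium depolarization seen as dye fluorescence rise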
KCNQ1 pot: potentiators or activators of KCNQ1 channel, primary screen, cell-based, thallium flux, high-throughput | 310,000 compounds, 0.35% hits | B-score at 10 µM | CHO-K1 KCNQ1, thallium flux FluxOR fluorescence; hits give high values | AID 2648, 2010;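 active means fluorescence ratio B-score, a plate-corrected score, at least three library SD, with initial intensity B-score within 5 SD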
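Test system: CHO-K1 cells stably expressing KCNQ1 / Medium: assay buffer / Also added: depolarizing K+/Tl+ stimulus, K2SO4 and Tl2SO4 each 12.5 mM in 5x stock / Incubation: 90 min dye loading and 20 min compound exposure, both at room temperature / Signal: thallium influx via FluxOR fluorescence, kinetic imaging / Evaluation: B score of baseline-normalized fluorescence ratio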
KCNK9 inh conf: KCNK9 potassium channel inhibitors, confirmation, HEK293 cells, thallium flux, duplicate. shares compounds with KCNK9 block. FluxOR thallium flux fluorescence. inhibition, % at 10 µM. 4,900 compounds, 43% hits;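 active means thallium signal inhibited by more than 5 SD of the compound-free buffer control wells, on both duplicate plates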;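 further: 0% = assay buffer control wells without compound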
Kir21 sel: mouse Kir2.1 channel inhibition, confirmation, selectivity assay for KCNK9 modulator project, cell-based, HEK293, thallium flux; shares compounds with KCNK9 block; Kir2.1 cells, FluxOR thallium flux fluorescence; 4,900 compounds, 4% hits; inhibition, % at 10 µM; AID 492993, 2010;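 active means thallium signal drop more than 5 SD beyond the mean of the no-compound control wells, seen in both duplicate plates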;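 further: signal is fluorescence rise after thallium addition divided by baseline fluorescence; plate controls were assay buffer only for no effect and full block by chlorpromazine control for full effect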
HEK293 Tl ctr: thallium flux in non-induced HEK293 cells, confirmation, counter-screen for KCNK9 inhibitor project, cell-based, second counter screen, non-induced KCNK9-HEK293; shares compounds with KCNK9 block; FluxOR thallium flux; inhibition, % at 10 µM; 4,900 compounds, 40% hits;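 active means thallium signal drop beyond 5 SD of the untreated control mean, on both duplicate plates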;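 further: plate controls were buffer only IC0 wells for no effect and SID17386958 at its maximal inhibitory level for full effect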
* marks the source's active call; other numbers are inactive results; i = inactive; / = not tested or not shown.

SMILES | KCNK9 block | KCNK3 block | Kir21 block | KCNQ1 block | hERG protect | KCNQ1 pot | KCNK9 inh conf | Kir21 sel | HEK293 Tl ctr
C#Cc1ccc([C@H]2C=C(C(=O)NCc3ccccc3)O[C@@H](OCc3ccc(CO)cc3)C2)cc1 | i | i | -1.19 | i | -6.6 | i | i | i | i
Cc1ccc2c(c1)N(CC(=O)NCCc1ccccc1)C(=O)c1cccnc1O2 | i | i | -1.55 | i | -10.7 | i | i | i | i
COc1ccc(CCC(=O)N2CCN(c3cccc(C)c3C)CC2)cc1 | i | i | -2.06 | i | -12.9 | i | i | i | i
CC(C)CCN(N=O)[C@@H](Cc1ccccc1)CN(N=O)[C@@H](Cc1ccccc1)CN(C)N=O | i | i | 0.72 | i | -16.1 | i | / | / | /
COc1cccc(/C=N/NC(=O)C(=O)N/N=C/c2cccc(OC)c2O)c1O | / | i | / | / | / | / | / | / | /
NNC(=O)Cn1c(-c2nonc2N)nc2ccccc21 | i | i | 0.13 | i | -12.0 | i | / | / | /
Cc1cccc(/C(N)=N/OC(=O)CCCN2C(=O)c3ccccc3C2=O)c1 | i | i | -1.16 | i | -2.6 | i | i | i | i
OCCNc1nc(-c2ccccc2)c2cc(Cl)ccc2n1 | i | i | 1.39 | i | -5.2 | i | / | / | /
CCC(C)n1c(SCc2ccc([N+](=O)[O-])cc2)nc2ccsc2c1=O (centres undefined) | -13.1* | i | -2.36 | i | -8.0 | i | 69.0%* | i | 44.0%*
CC(C)(C)[C@H]1CCC(=O)N([C@H](CSc2ccc(Br)cc2)Cc2ccccc2)CC1 | / | i | / | / | / | / | / | / | /
COC(=O)C(C)Oc1cc(C)ccc1COc1ccc(-n2nc(C)n(C(F)F)c2=O)cc1 (centres undefined) | i | i | 0.35 | i | -8.5 | i | i | i | i
COCCCN(CC(=O)Nc1ccc(F)cc1)S(=O)(=O)c1cccs1 | / | i | / | / | / | / | / | / | /
O=C(C=Cc1ccc2c(c1)OCO2)c1ccccc1 | / | i | / | / | / | / | / | / | /
Nc1c(Cl)cc(C2=NCCn3nc4cc(C(F)(F)F)ccc4c32)cc1Cl | -13.1* | i | 0.51 | i | -5.4 | 8* | 58.5%* | i | i
Oc1cc(-c2ccccc2)c2ccccc2c1 | -10.6* | i | -4.64* | 8* | -16.7 | i | 49.0%* | i | 34.5%*
BrC(/C=N/N1CCN(Cc2ccccc2)CC1)=C/c1ccccc1 | i | i | 2.07 | i | -11.1 | i | i | i | i
CN(c1ccc([N+](=O)[O-])cc1C(=O)Nc1ccccc1)C1CCCCC1 | -12.5* | i | -1.15 | i | -12.9 | i | 30.0%* | i | 42.0%*
Cc1ccc(OCCn2cnc3cc([N+](=O)[O-])ccc3c2=O)cc1 | i | i | 1.14 | i | -19.2 | i | i | i | i
COc1cccc(/C=C(/C(=O)OCC(=O)NC2CCCC(C)C2C)c2ccccc2)c1 (centres undefined) | -9.29* | i | -0.16 | 10* | -29.8 | i | 43.0%* | i | 43.5%*
COCCN=C1Sc2nc3cc4c(cc3cc2CN1CC1CCCO1)OCO4 (centres undefined) | i | i | -1.1 | i | -8.1 | i | / | / | /
CN(C)CCOC(=O)CCCCCCCCC(=O)OCCN(C)C | i | i | 0.07 | i | -8.5 | i | / | / | /
COc1ccc(NS(=O)(=O)c2ccc(O)c(C(=O)OCC(=O)NC(C)C3CC4CCC3C4)c2)cc1 (centres undefined) | i | i | 0.01 | i | -8.8 | i | / | / | /
COc1ccc(-c2nc(CS(=O)CC(=O)NCc3ccc(Cl)cc3)c(C)o2)cc1OC (centres undefined) | i | i | -1 | i | -13.4 | i | / | / | /
COc1ccc(S(=O)(=O)Nc2nc3ccccc3nc2Nc2ccc3c(c2)OCO3)cc1 | i | / | -0.46 | i | -10.0 | i | / | / | /
CCOC(=O)C1=C(COc2ccc(C)cc2)NC(=O)NC1c1cc(C)ccc1C (centres undefined) | i | i | -5.45 | i | -4.5 | i | / | / | /
SMILES | KCNK9 block | KCNK3 block | Kir21 block | KCNQ1 block | hERG protect | KCNQ1 pot | KCNK9 inh conf | Kir21 sel | HEK293 Tl ctr
Cc1nn(C)cc1CN1CCCC(C(=O)c2ccc(-c3ccccc3)cc2)C1 (centres undefined) | i | i | -2.38 | i | -8.7 | i | / | / | /
COc1cccc(Nc2nc(-c3sc(NC(=O)c4ccco4)nc3C)cs2)c1 | -10.6* | i | -2.88 | i | -25.5 | i | 49.5%* | i | i
O=C(NCc1ccco1)c1cc(S(=O)(=O)N2CCCc3ccccc32)ccc1Cl | i | i | -0.17 | i | -11.1 | i | i | i | i
CCOC(=O)C1CCN(c2ncnc3c(C)csc23)CC1 | i | i | 0.28 | i | -4.1 | i | / | / | /
COc1ccccc1NC(=O)CN1CCC(n2nnc3cc(F)ccc32)CC1 | i | i | -0.41 | i | -10.5 | i | / | / | /
COc1ccc(OC)c(C(=O)CN2C(=O)C(=O)N(C3CCCC3)C2=O)c1 | / | i | / | / | / | / | / | / | /
Fc1cccc(Cl)c1CSc1ccc(-c2cccnc2)nn1 | -10.7* | i | -0.28 | i | -8.3 | i | 33.0%* | i | i
COC(=O)c1ccccc1NC(=O)Cn1cnc2ccc(S(=O)(=O)N3CCC(C)CC3)cc2c1=O | i | i | 1.39 | i | -0.6 | i | / | / | /
Cc1ccc(CN(C)C(=O)c2c(C)nn(-c3ccccc3)c2C)cc1 | i | i | -0.39 | i | 0.0 | i | i | i | i
O=C(Nn1c(SCc2cccc([N+](=O)[O-])c2)nc2ccccc2c1=O)c1ccccc1 | -12.7* | i | -0.33 | i | -15.9 | i | 67.0%* | i | 43.0%*
Cc1ccc(S(=O)(=O)c2nc(-c3ccco3)oc2SC(C)C)cc1 | i | i | -0.07 | i | -8.5 | i | / | / | /
CC(/C=N/n1c(-c2cc(C)[nH]n2)n[nH]c1=S)=C\c1ccco1 | i | i | 0.07 | i | -7.1 | i | / | / | /
O=C(NCCc1ccc(F)cc1)c1cc2ccccc2oc1=O | i | i | 0 | i | -5.0 | i | / | / | /
